Key:
[1] = Effective concentration to show 50% of activity was measured on herpes simplex virus-1 KOS strain cell culture.; assay type: functional, Human alphaherpesvirus 1
Outline: (§1)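 Plaque reduction assay in Vero cells kept in RPMI 1640 with 10% FBS. HSV-1 was KOS strain and HSV-2 was strain 333. EC50 is based on the reduction in plaques.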

Human alphaherpesvirus 3 [2] = test: Effective concentration to show 50% of activity was measured on varicella zoster virus(VZV) cell culture; assay type: functional, organism-based
CCRF-CEM [3] = test: Dose that inhibited 50% cell growth of human T-lymphoid CEM cells compared with untreated control; assay type: functional
Outline: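 CEM cells in log-phase growth were exposed to serial drug dilutions and kept for three generations, then counted by Coulter counter. ID50 is the dose giving 50% growth inhibition versus untreated control.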

[4] = Effective concentration to show 50% of activity was measured on herpes simplex virus-2 333 strain cell culture.; assay type: functional, Human alphaherpesvirus 2; outline: as §1
CCRF-CEM [5] = test: The mitochondrial toxicity was measured on human T-lymphoid CEM cells.; assay type: functional
Outline: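 Human T-lymphoid CEM cells were incubated with drug at various concentrations, with medium and drug renewed on days 4 and 6, and harvested on day 8. DNA was extracted in TE (25 mM Tris pH 8.0, 1 mM EDTA), treated with RNase A and proteinase K, slot-blotted and probed with an mtDNA-specific probe.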

Human gammaherpesvirus 4 = test: Effective concentration to show 50% of activity was measured on Epstein Barr virus(EBV) cell culture; assay type: functional, organism-based
Outline: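 EBV-producing H-1 cells were kept in RPMI 1640 with 10% FBS. Inhibition of viral growth was read as reduced viral DNA synthesis and expressed as EC50.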

Human alphaherpesvirus 3 [6] = test: The effective concentration to show 50% of activity was measured on varicella zoster virus(VZV) cell culture; assay type: functional, organism-based
Outline: (§2)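 VZV Ellen strain was used. Antiviral effect was scored as inhibition of viral DNA synthesis and expressed as EC50.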

Human alphaherpesvirus 3 [7] = test: The effective concentration to show 50% of activity was measured on varicella zoster virus(Ellen) cell culture; assay type: functional, organism-based; outline: as §2
[8] = The effective concentration to show 50% of activity was measured on herpes simplex virus-1 with strain KOS cell culture.; assay type: functional, cell-based, Human alphaherpesvirus 1; outline: as §1

SMILES	EC50 [1]	EC50 (Human alphaherpesvirus 3 [2]; Human alphaherpesvirus 3)	ID50 (CCRF-CEM [3])	EC50 [4]	ID50 (CCRF-CEM [5])	EC50 (Human gammaherpesvirus 4; human gammaherpesvirus 4)	EC50 (Human alphaherpesvirus 3 [6])	EC50 (Human alphaherpesvirus 3 [2])	EC50 (Human gammaherpesvirus 4)	EC50 (Human alphaherpesvirus 3 [7])	EC50 [8]
O=c1[nH]c(=O)n([C@H]2O[C@@H](CO)[C@H](O)[C@H]2F)cc1/C=C/Br	> 50 µM	> 50 µM	> 100 µM	> 50 µM	–	–	–	–	–	–	–
O=c1[nH]c(=O)n([C@H]2O[C@@H](CO)[C@H](O)[C@@H]2F)cc1/C=C/Br	> 50 µM	> 50 µM	> 100 µM	> 50 µM	–	–	–	–	–	–	–
O=c1[nH]c(=O)n([C@H]2CO[C@H](CO)O2)cc1/C=C/Cl	> 50 µM	> 30 µM	> 100 µM	> 50 µM	> 25 µM	> 50 µM	–	–	–	–	–
O=c1[nH]c(=O)n([C@@H]2CO[C@H](CO)O2)cc1/C=C/Br	36 µM	0.07 µM	> 100 µM	> 50 µM	> 200 µM	0.59 µM	–	–	–	–	–
O=c1[nH]c(=O)n(C2CS[C@@H](CO)O2)cc1/C=C/Br (stereo partly drawn)	> 50 µM	–	> 100 µM	> 50 µM	–	–	–	–	–	–	–
O=c1[nH]c(=O)n([C@@H]2CO[C@@H](CO)O2)cc1/C=C/Br	> 50 µM	> 30 µM	> 100 µM	> 50 µM	–	> 50 µM	–	–	–	–	–
O=c1[nH]c(=O)n([C@@H]2CO[C@H](CO)O2)cc1/C=C/Cl	18 µM	0.15 µM	> 100 µM	> 50 µM	> 200 µM	0.49 µM	–	–	–	–	–
O=c1[nH]c(=O)n([C@H]2CO[C@H](CO)O2)cc1/C=C/Br	> 50 µM	> 30 µM	> 100 µM	> 50 µM	> 25 µM	> 50 µM	–	–	–	–	–
O=c1[nH]c(=O)n([C@@H]2CO[C@H](CO)O2)cc1I	–	–	> 100 µM	–	> 200 µM	0.033 µM	17 µM	–	–	–	–
O=c1[nH]c(=O)n(C2CO[C@@H](CO)O2)cc1/C=C/Br (stereo partly drawn)	> 50 µM	26 µM	> 100 µM	> 50 µM	–	> 50 µM	–	–	–	–	–
O=c1[nH]c(=O)n([C@@H]2CO[C@H](CO)O2)cc1/C=C/I	33 µM	0.035 µM	> 100 µM	> 50 µM	> 200 µM	3.91 µM	–	–	–	–	–
O=c1[nH]c(=O)n([C@H]2CO[C@H](CO)O2)cc1/C=C/I	> 50 µM	> 30 µM	> 100 µM	> 50 µM	> 25 µM	> 50 µM	–	–	–	–	–
O=c1[nH]c(=O)n([C@@H]2CO[C@H](CO)O2)cc1Br	–	> 30 µM	> 100 µM	–	> 200 µM	0.19 µM	–	–	–	–	–
O=c1[nH]c(=O)n([C@H]2O[C@@H](CO)[C@H](O)[C@H]2O)cc1/C=C/Br (stereo in doubt)	–	–	–	–	> 200 µM	–	–	0.001 µM	47 µM	–	–
O=c1[nH]c(=O)n([C@H]2O[C@@H](CO)[C@H](O)[C@H]2O)cc1/C=C/Br (stereo in doubt; 4)	> 50 µM	–	> 100 µM	> 50 µM	–	> 50 µM	–	> 50 µM	–	–	–
Nc1nc2c(ncn2COCCO)c(=O)[nH]1 [ACYCLOVIR]	13.6 µM	–	> 100 µM	–	> 200 µM	19.7 µM	–	–	–	–	–
O=c1[nH]c(=O)n([C@H]2C[C@H](O)[C@@H](CO)O2)cc1/C=C/Br [BRIVUDINE]	> 50 µM	0.05 µM	> 100 µM	> 50 µM	> 100 µM	> 50 µM	–	–	–	> 50 µM	–
Nc1nc(O)c2ncn(CCC(CO)CO)c2n1 [PENCICLOVIR]	–	–	> 100 µM	–	> 200 µM	–	0.14 µM	–	–	–	18 µM
